Columns and labels:
[1] = tested on: Plasmodium falciparum strain 3D7; test: parasite lactate dehydrogenase; format: cell-based; details: for viability at 20 µM / IC50: Plasmodium falciparum, 3D7, 48 h; for viability at 20 µM: read-out: Pf 3D7 % cell viability at 20 μM; for antiplasmodial activity in vitro (in words): Pf 3D7, pLDH assay, low micromolar range; for IC50: read-out: Pf 3D7 IC50
[2] = HeLa cell cytotoxicity assay; format: cell-based; details: human, HeLa cells
Outline: (§1)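 HeLa cells were seeded at 2×10^4 per well in DMEM with 10 % FBS, 2 mM L-glutamine and antibiotics, then held overnight at 37 °C in 5 % CO2. Test compound was added to a final 20 μM for 48 h. Resazurin was then added to a final 50 μM for 4 h, and resorufin fluorescence was read at Ex560/Em590. Cell-free background was subtracted and results expressed as % viability against untreated wells.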

[3] = target: T1, PfCDPK4 (Plasmodium falciparum, UniProt Q8IBS5); test: Kinase Glo luciferase enzyme activity assay, recombinant PfCDPK4; format: biochemical
T1 sequence (Q8IBS5 1-528): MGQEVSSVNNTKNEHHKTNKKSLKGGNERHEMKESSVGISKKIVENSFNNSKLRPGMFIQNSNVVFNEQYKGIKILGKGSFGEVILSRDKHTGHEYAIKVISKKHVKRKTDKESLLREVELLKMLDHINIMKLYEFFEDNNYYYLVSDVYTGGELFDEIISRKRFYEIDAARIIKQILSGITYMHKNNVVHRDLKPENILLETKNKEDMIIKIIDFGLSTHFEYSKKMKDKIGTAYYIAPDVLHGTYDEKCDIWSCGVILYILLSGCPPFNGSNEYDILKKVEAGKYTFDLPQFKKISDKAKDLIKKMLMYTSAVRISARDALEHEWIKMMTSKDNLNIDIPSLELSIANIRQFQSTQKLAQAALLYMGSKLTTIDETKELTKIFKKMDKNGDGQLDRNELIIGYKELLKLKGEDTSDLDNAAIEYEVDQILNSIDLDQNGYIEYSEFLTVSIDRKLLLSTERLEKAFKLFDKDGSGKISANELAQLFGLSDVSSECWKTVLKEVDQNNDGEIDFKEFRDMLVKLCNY
Outline: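 Recombinant PfCDPK4 was expressed in Rosetta E. coli at 20 °C by auto-induction, then purified by IMAC and size exclusion. The enzyme was used at 180 nM with 40 μM Syntide-2 and serial inhibitor dilutions in 20 mM HEPES pH 7.5, 0.1 % BSA, 10 mM MgCl2, ±1 mM CaCl2, 1 mM EGTA. Reactions were started with 10 μM ATP and run 90 min at 30 °C. Remaining ATP was read by Kinase-Glo luminescence, with positive and DMSO controls on each plate.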

[4] = tested on: HeLa cells; test: HeLa cell cytotoxicity assay; format: cell-based; details: single concentration 20 μM
Outline: as §1

| IC50 [3] | IC50 [1] | Structure (SMILES) | viability at 20 µM [1] | viability at 48 h, 20 µM [2] | antiplasmodial activity in vitro (in words) [1] | cytotoxicity in vitro in HeLa cell assay (in words) [4] |
| --- | --- | --- | --- | --- | --- | --- |
| > 2000 nM | 12100 ± 11400 nM | COc1ccc(-c2cn(CC3CCN(C(C)=O)CC3)c3ncnc(N)c23)cc1OC [2 j, 1‐{4‐[(4‐Amino‐5‐(3,4‐dimethoxyphenyl)‐7H‐pyrrolo[2,3‐d]pyrimidin‐7‐yl)methyl]piperidin‐1‐yl}ethanone] | 2.8 ± 3.9% | 79.3 ± 0.8% | moderate antiplasmodial activity |  |
| > 2000 nM |  | COc1ccc(-c2cn(CCN3CCOCC3)c3ncnc(N)c23)cc1OC [2 o, 5‐(3,4‐Dimethoxyphenyl)‐7‐(2‐morpholinoethyl)‐7H‐pyrrolo[2,3‐d]pyrimidin‐4‐amine] | 57 ± 6.6% | 88 ± 11.8% |  |  |
|  | 15 nM | CCN(CC)CCCC(C)Nc1ccnc2cc(Cl)ccc12 (stereo not shown) [Chloroquine, reference compound] |  |  |  |  |
| > 2000 nM |  | COc1ccccc1-c1cn(CCN2CCOCC2)c2ncnc(N)c12 [2 n, 5‐(2‐Methoxyphenyl)‐7‐(2‐morpholinoethyl)‐7H‐pyrrolo[2,3‐d]pyrimidin‐4‐amine] | 95 ± 1% | 112 ± 2.8% |  |  |
| > 2000 nM |  | COc1ccc(-c2cn(CCC3CCN(C(=O)OC(C)(C)C)CC3)c3ncnc(N)c23)cc1OC [2 l, tert ‐Butyl 4‐{2‐[4‐amino‐5‐(3,4‐dimethoxyphenyl)‐7H‐pyrrolo[2,3‐d]pyrimidin‐7‐yl]ethyl}piperidine‐1‐carboxylate] | 66.8 ± 3.9% | 82.4 ± 1.4% |  |  |
|  | 8200 ± 3100 nM | CCOc1ccc2cc(-c3cn(CCN4CCOCC4)c4ncnc(N)c34)ccc2c1 [2 m, 5‐(2‐Ethoxynaphthalen‐6‐yl)‐7‐(2‐morpholinoethyl)‐7H‐pyrrolo[2,3‐d]pyrimidin‐4‐amine] | 12 ± 2.6% | 47 ± 7% | moderate antiplasmodial activity | moderate cytotoxicity |

More lines, now with the values behind:

| Structure (SMILES) | IC50 [3] | IC50 [1] | viability at 20 µM [1] | viability at 48 h, 20 µM [2] | antiplasmodial activity in vitro (in words) [1] | cytotoxicity in vitro in HeLa cell assay (in words) [4] |
| --- | --- | --- | --- | --- | --- | --- |
| COc1ccc(-c2cn(Cc3ccccc3)c3ncnc(N)c23)cc1OC [2 q, 7‐Benzyl‐5‐(3,4‐dimethoxyphenyl)‐7H‐pyrrolo[2,3‐d]pyrimidin‐4‐amine] |  |  | 110 ± 4.2% | 95.4 ± 0.5% |  |  |
| COc1ccc2cc(-c3cn(CC4CCN(C(C)=O)CC4)c4ncnc(N)c34)ccc2c1 [2 f, 1‐{4‐[(4‐Amino‐5‐(2‐methoxynaphthalen‐6‐yl)‐7H‐pyrrolo[2,3‐d]pyrimidin‐7‐yl)methyl]piperidin‐1‐yl}ethanone] | 210 ± 68 nM |  | 35.3 ± 2.2% | 92.1 ± 3.1% |  |  |
| COc1ccc2cc(-c3cn(CC4CC4)c4ncnc(N)c34)ccc2c1 [2 a, 7‐(Cyclopropylmethyl)‐5‐(2‐methoxynaphthalen‐6‐yl)‐7H‐pyrrolo[2,3‐d]pyrimidin‐4‐amine] |  |  | 103 ± 8% | 93.6 ± 7.1% |  |  |
| CCOCCOc1ccc2cc(-c3cn(CC4CCN(C(C)=O)CC4)c4ncnc(N)c34)ccc2c1 [2 h, 1‐{4‐{[5‐(2‐(2‐Ethoxyethoxy)naphthalen‐6‐yl)‐4‐amino‐7H‐pyrrolo[2,3‐d]pyrimidin‐7‐yl]methyl}piperidin‐1‐yl}ethanone] | > 2000 nM |  | 62.2 ± 9% | 94.4 ± 9.3% |  |  |
| COc1ccccc1-c1cn(CC2CCN(C(C)=O)CC2)c2ncnc(N)c12 [2 i, 1‐{4‐[(4‐Amino‐5‐(2‐methoxyphenyl)‐7H‐pyrrolo[2,3‐d]pyrimidin‐7‐yl)methyl]piperidin‐1‐yl}ethanone] | > 2000 nM |  | 121 ± 8.6% | 93.3 ± 3.2% |  |  |
| COc1ccc(-c2cn(CC3CC3)c3ncnc(N)c23)cc1OC [2 e, 7‐(Cyclopropylmethyl)‐5‐(3,4‐dimethoxyphenyl)‐7H‐pyrrolo[2,3‐d]pyrimidin‐4‐amine] | > 2000 nM |  | 110 ± 10.9% | 88.8 ± 0.7% |  |  |
| CCOc1ccc2cc(-c3cn(CC4CCN(C(C)=O)CC4)c4ncnc(N)c34)ccc2c1 [2 g, 1‐{4‐[(4‐Amino‐5‐(2‐ethoxynaphthalen‐6‐yl)‐7H‐pyrrolo[2,3‐d]pyrimidin‐7‐yl)methyl]piperidin‐1‐yl}ethanone] | 530 ± 185 nM | 14200 ± 1700 nM | 9.3 ± 1.6% | 92.8 ± 5.7% | moderate antiplasmodial activity |  |
| CCOc1ccc2cc(-c3cn(CC4CC4)c4ncnc(N)c34)ccc2c1 [2 b, 7‐(Cyclopropylmethyl)‐5‐(2‐ethoxynaphthalen‐6‐yl)‐7H‐pyrrolo[2,3‐d]pyrimidin‐4‐amine] | 369 ± 138 nM | 18700 ± 800 nM | 24.1 ± 3.8% | 79.8 ± 3.3% | moderate antiplasmodial activity |  |
| CCOCCOc1ccc2cc(-c3cn(CC4CC4)c4ncnc(N)c34)ccc2c1 [2 c, 5‐[2‐(2‐Ethoxyethoxy)naphthalen‐6‐yl]‐7‐(cyclopropylmethyl)‐7H‐pyrrolo[2,3‐d]pyrimidin‐4‐amine] |  |  | 93.1 ± 1.4% | 73 ± 4.1% |  |  |
| COc1ccccc1-c1cn(CC2CC2)c2ncnc(N)c12 [2 d, 7‐(Cyclopropylmethyl)‐5‐(2‐methoxyphenyl)‐7H‐pyrrolo[2,3‐d]pyrimidin‐4‐amine] | > 2000 nM |  | 107 ± 6% | 63.8 ± 1.5% |  |  |
| COc1ccccc1-c1cn(Cc2ccccc2)c2ncnc(N)c12 [2 p, 7‐Benzyl‐5‐(2‐methoxyphenyl)‐7H‐pyrrolo[2,3‐d]pyrimidin‐4‐amine] |  |  | 72.4 ± 13.3% | 97 ± 12.5% |  |  |
| COc1ccccc1-c1cn(CCC2CCN(C(=O)OC(C)(C)C)CC2)c2ncnc(N)c12 [2 k, tert ‐Butyl 4‐{2‐[4‐amino‐5‐(2‐methoxyphenyl)‐7H‐pyrrolo[2,3‐d]pyrimidin‐7‐yl]ethyl}piperidine‐1‐carboxylate] |  |  | 62 ± 2.1% | 78.9 ± 0.1% |  |  |
